Assay outcomes: PubChem BioAssay, Johns Hopkins Ion Channel Center
hERG rescue – hERG (human) protection from proarrhythmic block | hit rate 0.51% among 310,000 | activation (rescue from dofetilide block), less the hit threshold, % at 10 µM | Q12809 | CHO-hERG, FluxOR thallium flux, dofetilide IC70 present;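 active = activation above the mean of controls blocked by dofetilide plus 5 SD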;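 also: thallium influx through hERG after potassium depolarization seen as dye fluorescence rise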
KCNK3 inh – human KCNK3 channel inhibition, primary screen. B-score at 10 µM. CHO-KCNK3 thallium flux, FluxOR fluorescence; stronger effect = lower value. O14649. hit rate 0.84% among 340,000;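 active = B-score under library mean minus 4 SD, starting fluorescence ratio at most library mean plus 5 SD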;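 also: more negative B-score means stronger inhibition of thallium flux through KCNK3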
Target sequence (O14649 whole entry, looked up): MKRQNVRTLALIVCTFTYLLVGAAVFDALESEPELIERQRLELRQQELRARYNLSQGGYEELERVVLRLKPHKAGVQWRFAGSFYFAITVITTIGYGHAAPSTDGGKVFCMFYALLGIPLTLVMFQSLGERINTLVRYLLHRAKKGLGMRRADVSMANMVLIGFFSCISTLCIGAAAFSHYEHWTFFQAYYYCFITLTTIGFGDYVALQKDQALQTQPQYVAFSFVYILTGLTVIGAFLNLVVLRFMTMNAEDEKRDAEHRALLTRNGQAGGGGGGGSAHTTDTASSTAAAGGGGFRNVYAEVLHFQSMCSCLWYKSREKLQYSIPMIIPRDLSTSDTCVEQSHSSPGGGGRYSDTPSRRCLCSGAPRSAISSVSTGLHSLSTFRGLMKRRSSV
KCNK9 block – inhibitors of human KCNK9 two-pore domain potassium channel. HEK293 KCNK9, FluxOR thallium flux fluorescence; stronger effect = lower value. hit rate 1.2% among 310,000. B-score at 10 µM. Q9NPC2;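 active = ratio B-score over 3 SD below the library mean, with starting fluorescence within 5 SD of its mean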;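 also: negative B-score means less thallium flux so channel inhibition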
KCNQ1 act – potentiates or activates the human KCNQ1 potassium channel; CHO-K1 KCNQ1, thallium flux FluxOR fluorescence; stronger effect = higher value; B-score at 10 µM; P51787; hit rate 0.35% among 310,000;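 active = fluorescence ratio B-score, a plate-corrected score, at least three library SD, with initial intensity B-score within 5 SD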
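Test system: CHO-K1 cells stably expressing KCNQ1 / Medium: assay buffer / Also added: depolarizing K+/Tl+ stimulus, K2SO4 and Tl2SO4 each 12.5 mM in 5x stock / Incubation: 90 min dye loading and 20 min compound exposure, both at room temperature / Signal: thallium influx via FluxOR fluorescence, kinetic imaging / Evaluation: B score of baseline-normalized fluorescence ratio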
KCNQ1 block – human KCNQ1 channel inhibition. CHO-K1 KCNQ1, FluxOR thallium flux fluorescence; stronger effect = higher value. B-score at 10 µM. hit rate 1.3% among 310,000. AID 2642;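 active = compounds whose thallium flux B-score, printed positive for inhibition, exceeds three library SD while starting fluorescence stays within three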;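 also: channel opened by potassium depolarization with thallium stimulus after 20 min compound exposure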
Kir21 inh – inhibitors of mouse Kir2.1 inward-rectifier potassium channel | HEK293-Kir2.1, FluxOR thallium flux fluorescence; stronger effect = lower value | P35561 | B-score at 10 µM | hit rate 0.85% among 310,000;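 active = fluorescence ratio B-score at or below minus 3 SD of library scores, with starting-brightness B-score within 2 SD, cut at about -4.2 in these data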;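 also: channel flux triggered by added potassium and thallium sulfate stimulus; B-score of peak minus minimum fluorescence over baseline after thallium stimulus; more negative B-score means stronger Kir2.1 block with less thallium influx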
KCNK9 inh conf – confirmation of human KCNK9 potassium channel inhibitors | HEK293 KCNK9 cells, FluxOR thallium flux fluorescence | inhibition, % at 10 µM | hit rate 43% among 4,900 | shares compounds with KCNK9 block;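 active = thallium signal inhibited by more than 5 SD of the compound-free buffer control wells, on both duplicate plates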;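 also: 0% = assay buffer control wells without compound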
Kir2-1 spec – mouse Kir2.1 off-target activity of KCNK9 modulators; shares compounds with KCNK9 block; Kir2.1 cells, FluxOR thallium flux fluorescence; inhibition, % at 10 µM; hit rate 4% among 4,900;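 active = thallium signal drop more than 5 SD beyond the mean of the no-compound control wells, seen in both duplicate plates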;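 also: signal is fluorescence rise after thallium addition divided by baseline fluorescence; plate controls were assay buffer only for no effect and full block by chlorpromazine control for full effect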
HEK293 Tl ctr – second counter-screen for KCNK9 modulators: effect in non-induced cells; AID 492997; hit rate 40% among 4,900; inhibition, % at 10 µM; non-induced KCNK9-HEK293, FluxOR thallium flux; shares compounds with KCNK9 block;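 active = thallium signal drop beyond 5 SD of the untreated control mean, on both duplicate plates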;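 also: plate controls were buffer only IC0 wells for no effect and SID17386958 at its maximal inhibitory level for full effect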
* marks the source's active call; other numbers are inactive results; i = inactive; / = no result given. Shown are actives, neighbours in structure and some others; about 3.7% of the full set was active somewhere.

SMILES	hERG rescue	KCNK3 inh	KCNK9 block	KCNQ1 act	KCNQ1 block	Kir21 inh	KCNK9 inh conf	Kir2-1 spec	HEK293 Tl ctr
CCCC(C(=O)NC1CCCC1)N(CC1CCCO1)C(=O)CNS(=O)(=O)c1ccc(F)cc1 (configuration not stated)	-7.9	i	i	i	i	0.84	/	/	/
O=C(O)c1ccccc1NC(=S)NC(=O)c1sc2ccccc2c1Cl	-3.7	i	i	i	i	-0.98	/	/	/
Cc1ccc(C(=O)O)cc1NC(=S)NC(=O)c1ccc(-c2ccccc2)cc1	-7.5	i	i	i	i	0.07	i	i	i
CC(Oc1ccc(F)cc1)C(=O)Nc1ccccc1N1CCCCC1 (configuration not stated)	-13.2	i	-8.46*	i	6*	-3.29	52.5%*	46.5%*	31.5%*
CCCn1c(=O)c(C(=O)Nc2cccc(C)n2)c(O)c2ccccc21	-7.0	i	-10.1*	i	i	-0.42	i	i	29.0%*
COc1ccccc1OCc1nc(C#N)c(N2CCCC2)o1	-13.1	i	i	i	i	2.36	/	/	/
Cc1nc(SCC(=O)NCC2CCCO2)c2c(C)c(C)sc2n1 (configuration not stated)	/	i	/	/	/	/	/	/	/
COc1cccc(COC(=O)C2CCN(S(=O)(=O)c3ccc(C)cc3C)CC2)c1OC	-11.9	i	i	i	i	-0.12	i	i	i
CN1CCN(CC(=O)NC(=O)NC2CCCCC2)CC1	/	i	/	/	/	/	/	/	/
Cn1c(=O)oc2cc(S(=O)(=O)CCC(=O)N3CCN(c4ccccc4F)CC3)ccc21	-2.7	i	i	i	i	-2.31	/	/	/
Cc1cc(C)c(OC2(c3ccccc3)OC(=O)c3ccccc32)c(C)c1 (configuration not stated)	-8.5	i	-16.9*	i	i	1.79	69.0%*	i	47.0%*
CC(C)Oc1ccc(Cn2c(=O)sc3ccccc32)cc1	-6.5	i	i	i	i	1.12	i	i	30.5%*
CCc1cccc(NC(=O)[C@@H]2CCCN2C2=NS(=O)(=O)c3ccccc32)c1	/	i	/	/	/	/	/	/	/
Cc1ccc(N=C(NOCc2ccc(Cl)cc2Cl)c2nonc2N)c(C)c1	-2.7	i	-16.1*	i	i	0.26	77.0%*	i	45.5%*
CCn1nc(NS(=O)(=O)c2ccccc2[N+](=O)[O-])c2cc3cccc(C)c3nc21	-16.5	i	i	i	i	2.15	/	/	/
O=C(OC(c1ccccc1)c1nccc2ccccc12)c1cccc([N+](=O)[O-])c1 (configuration not stated)	-12.4	i	-13*	i	7*	0.88	40.0%*	i	47.5%*
CC1CCCCN1C(=O)c1ccc(C(=O)N2CCCCC2C)cc1 (configuration not stated)	-6.4	i	i	i	i	-0.28	/	/	/
Clc1cccc(CSc2nnc(-c3ccccn3)n2Cc2ccco2)c1	-19.0	i	i	i	i	-3.86	/	/	/
COc1ccc(S(=O)(=O)N2CCN(Cc3cccc(Cl)c3)CC2)cc1	-2.2	i	i	i	i	-0.12	/	/	/
Cc1ccc(C(=O)OCC(=O)NCc2ccc(F)cc2)o1	/	i	/	/	/	/	/	/	/
CSc1ncc(C(=O)Nc2cccnc2)c(C(F)(F)F)n1	-3.7	i	i	i	i	-0.14	/	/	/
COC(=O)C(Oc1ccc2c(-c3ccc(OC)cc3)cc(=O)oc2c1)c1ccccc1 (configuration not stated)	-7.2	i	-9.35*	i	i	-1.25	54.5%*	i	35.5%*
Cc1cc(C)c(OCC(=O)Nc2ccc(S(=O)(=O)N3CCCC3)cc2)c(C)c1	-7.6	i	i	i	i	-0.18	/	/	/
O=C(O)c1cc(S(=O)(=O)NCCCN2CCCC2=O)ccc1Cl	/	i	/	/	/	/	/	/	/
